# KCNQ1 inh = inhibitors of human KCNQ1 potassium channel; AID 2642; B-score at 10 µM; P51787; CHO-K1 KCNQ1, FluxOR thallium flux fluorescence; active compounds read high; 310,000 tested, 1.3% active;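 active = compounds whose thallium flux B-score, printed positive for inhibition, exceeds three library SD while starting fluorescence stays within three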;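 also: channel opened by potassium depolarization with thallium stimulus after 20 min compound exposure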
# hERG rescue = shields human hERG channel from block by proarrhythmic agents | CHO-hERG, FluxOR thallium flux, dofetilide IC70 present | activation (rescue from dofetilide block), less the hit threshold, % at 10 µM | 310,000 tested, 0.51% active;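 active = activation above the mean of controls blocked by dofetilide plus 5 SD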;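 also: thallium influx through hERG after potassium depolarization seen as dye fluorescence rise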
# KCNQ1 act = potentiates or activates the human KCNQ1 potassium channel | 310,000 tested, 0.35% active | P51787 | B-score at 10 µM | CHO-K1 KCNQ1, thallium flux FluxOR fluorescence; active compounds read high | AID 2648;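 active = fluorescence ratio B-score, a plate-corrected score, at least three library SD, with initial intensity B-score within 5 SD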
#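 System: Stable KCNQ1 CHO-K1 line | Incubation: 90 min dye loading and 20 min compound exposure, both at room temperature | Measure: Ratio B score | Medium: Assay buffer for compound exposure, DMSO matched across wells | Compound dosing: Single-concentration screen | Probe or stimulus: K+/Tl+ depolarizing stimulus | Measured by: Kinetic FluxOR fluorescence, 10 s baseline plus 110 s post-stimulus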
# KCNK9 inh = inhibitors of human KCNK9 two-pore domain potassium channel; Q9NPC2; HEK293 KCNK9, FluxOR thallium flux fluorescence; active compounds read low; B-score at 10 µM; 310,000 tested, 1.2% active;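 active = ratio B-score over 3 SD below the library mean, with starting fluorescence within 5 SD of its mean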;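 also: negative B-score means less thallium flux so channel inhibition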
# KCNK3 inh = human KCNK3 channel inhibition, primary screen. AID 602410. 340,000 tested, 0.84% active. CHO-KCNK3 thallium flux, FluxOR fluorescence; active compounds read low. B-score at 10 µM;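 active = B-score under library mean minus 4 SD, starting fluorescence ratio at most library mean plus 5 SD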;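 also: more negative B-score means stronger inhibition of thallium flux through KCNK3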
# KCNK9 inh conf = confirmation of human KCNK9 potassium channel inhibitors. shares compounds with KCNK9 inh. HEK293 KCNK9 cells, FluxOR thallium flux fluorescence. inhibition, % at 10 µM. 4,900 tested, 43% active. AID 492992;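 active = thallium signal inhibited by more than 5 SD of the compound-free buffer control wells, on both duplicate plates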
# Kir2-1 spec = tests whether KCNK9 modulators also affect mouse Kir2.1. 4,900 tested, 4% active. inhibition, % at 10 µM. Kir2.1 cells, FluxOR thallium flux fluorescence. AID 492993. shares compounds with KCNK9 inh;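 active = thallium signal drop more than 5 SD beyond the mean of the no-compound control wells, seen in both duplicate plates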;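 also: signal is fluorescence rise after thallium addition divided by baseline fluorescence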
# Target sequence (P35561 whole entry, looked up): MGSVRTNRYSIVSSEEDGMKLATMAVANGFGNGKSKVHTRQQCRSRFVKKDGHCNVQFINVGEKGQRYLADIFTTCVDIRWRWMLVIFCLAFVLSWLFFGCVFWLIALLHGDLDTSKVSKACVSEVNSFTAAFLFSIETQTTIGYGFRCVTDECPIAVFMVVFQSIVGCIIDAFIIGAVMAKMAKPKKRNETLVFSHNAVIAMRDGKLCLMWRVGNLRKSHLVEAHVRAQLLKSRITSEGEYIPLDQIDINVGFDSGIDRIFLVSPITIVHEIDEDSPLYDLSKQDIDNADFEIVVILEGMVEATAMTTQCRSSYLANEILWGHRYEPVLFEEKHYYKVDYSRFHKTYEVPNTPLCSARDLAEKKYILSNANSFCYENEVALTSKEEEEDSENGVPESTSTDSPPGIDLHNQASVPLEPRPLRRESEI
# KCNK9 uninduced = non-induced cell nonspecific activity of KCNK9 modulators. shares compounds with KCNK9 inh. non-induced KCNK9-HEK293, FluxOR thallium flux. inhibition, % at 10 µM. 4,900 tested, 40% active;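 active = thallium signal drop beyond 5 SD of the untreated control mean, on both duplicate plates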
# KCNK3 inh conf = human KCNK3 channel inhibition, confirmation assay; shares compounds with KCNK3 inh; CHO-KCNK3 thallium flux, FluxOR fluorescence; 0% buffer, 100% carvedilol maximal block; ratio percent of control, % at 10 µM; 2,400 tested, 99% active;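 active = ratio percent of control, averaged over triplicates, above buffer control mean plus 5 SD, cut at about 64% in these data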;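 also: ratio is the fluorescence rise from min to max over baseline after thallium stimulus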
# KCNK3 noninduced = counter-screen for KCNK3 inhibitors: effect in non-induced cells; shares compounds with KCNK3 inh; thallium flux ratio (lower = more inhibition) at 10 µM; AID 651747; non-induced KCNK3 parental cells, FluxOR thallium flux; active compounds read low; 2,400 tested, 40% active;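 active = thallium flux ratio, averaged over three wells, more than 5 SD below the buffer control mean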;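 also: host cells are CHO cells without KCNK3 induction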
# Numbers stand for hits; i = inactive; nt = not tested or not shown. Most compounds without a hit are left out; they make up all but 3.1% or so of the library.
SMILES,KCNQ1 inh,hERG rescue,KCNQ1 act,KCNK9 inh,KCNK3 inh,KCNK9 inh conf,Kir2-1 spec,KCNK9 uninduced,KCNK3 inh conf,KCNK3 noninduced
O=S(Cc1cc(Oc2ccccc2)nc(-c2ccccc2)n1)c1ccccc1 (stereo not given),i,i,i,-18,-10,70%,i,37%,115,i
Cn1cccc1-c1nc2ccc(NC(=O)c3cccs3)cc2[nH]1,i,i,i,-10,-12,46%,i,i,141,0.13
O=C(CN1CCN(C(=O)c2cccc(S(=O)(=O)N3CCCC3)c2)CC1)Nc1cccc(F)c1,nt,nt,nt,nt,i,nt,nt,nt,nt,nt
O=C(NNC(=O)c1ccccc1O)c1ccc(Cl)c(S(=O)(=O)N2CCc3ccccc32)c1,14,i,i,-9.65,-14.1,31.5%,i,i,116.3,0.14
Cc1ccc(C(C)C)c(OCCN2CCc3ccccc3C2)c1,i,i,i,i,-9.7,i,i,i,127,i
CC(C)N(Cc1nc(-c2ccc(Cl)cc2)no1)C(=O)CCC1CCCC1,i,i,i,-14,-11,66%,i,42%,118,i
COC(=O)C1=C(C)NC(=S)NC1c1ccc(OCC(=O)N2CCCCC2)c(OC)c1 (stereo not given),i,i,i,i,i,nt,nt,nt,nt,nt
FC(F)(F)c1nnc(-c2ccccc2)nc1Sc1ccc(Cl)cc1,i,i,i,i,i,i,i,i,nt,nt
CCOC(=O)C1CCCN(S(=O)(=O)c2cc(C(=O)OC)n(C)c2)C1 (stereo not given),i,i,i,i,i,nt,nt,nt,nt,nt
CC(C)(C)c1ccc(CSc2nnc(-c3ccccn3)n2Cc2ccco2)cc1,i,i,i,-10.8,i,65.5%,42.0%,40.5%,126.0,0.144
O=C(/C=C/c1cc(Br)ccc1F)OCC(=O)N1CCOCC1,nt,nt,nt,nt,i,nt,nt,nt,nt,nt
Cc1ccc(SC[C@H](C)CN2CC[C@H](C)CCC2=O)cc1,i,i,i,i,i,i,i,i,nt,nt
COc1ccc(OCCCC(=O)Nc2nncs2)cc1,i,i,i,i,i,nt,nt,nt,nt,nt
COc1ccc(/C=N/Nc2cc(C)nc3ccc(OC)cc23)c(OC)c1,14,i,i,-16,-14,i,i,38%,151,0.11
COc1ccc(-c2cc(=Nc3ccc(C)cc3)c3ccccc3o2)cc1,i,i,i,i,i,nt,nt,nt,nt,nt
CC(C)OC(=O)COc1ccc(-c2ccccc2)cc1,i,i,i,-9.24,-11.1,i,i,i,96.7,i
Cc1cc(C)c(S(=O)(=O)c2ccccc2F)c(=O)[nH]1,i,i,i,i,i,nt,nt,nt,nt,nt
Cc1cc(=O)[nH]c(SCC(=O)N2CCC(Cc3ccccc3)CC2)n1,i,i,i,i,i,nt,nt,nt,nt,nt
Nc1ccn(C2CCCCO2)c(=O)n1 (stereo not given),nt,nt,nt,nt,i,nt,nt,nt,nt,nt
N/C(Cc1ccc([N+](=O)[O-])cc1)=N\OC(=O)C(c1ccccc1)c1ccccc1,i,i,i,-10.1,-9.65,33.5%,i,40.0%,126.0,i
O=C(/C(N=Nc1cccc(C(F)(F)F)c1)=C(/O)c1cccs1)C(F)(F)F,10,i,i,-8.84,i,i,i,i,67.0,i
O=C(Nc1ccc(CN2CCOCC2)cc1)c1ccc(-c2cccc(Cl)c2)o1,i,i,i,i,i,nt,nt,nt,nt,nt
CCc1c(C)nc2cc(-c3cc(OC)cc(OC)c3)nn2c1N1CCCC1,i,i,i,-11.1,-9.81,57.5%,i,26.5%,100.0,i
O=[N+]([O-])c1ccc(O)c(-c2nc(-c3ccccc3)c(-c3cccs3)[nH]2)c1,i,i,i,i,i,nt,nt,nt,nt,nt
COc1ccc(OC)c(NC(=O)CN(Cc2ccc(F)cc2)C2CCCCC2)c1,i,i,i,-14,-8.8,69%,i,48%,56,0.12
SMILES,KCNQ1 inh,hERG rescue,KCNQ1 act,KCNK9 inh,KCNK3 inh,KCNK9 inh conf,Kir2-1 spec,KCNK9 uninduced,KCNK3 inh conf,KCNK3 noninduced
Cc1ccc(SCCN2CCN(CCc3ccccc3)CCC2=O)cc1,i,i,i,i,i,i,i,i,nt,nt
CCCC(C)c1nnc(NC(=O)CCS(=O)(=O)c2ccccc2)s1 (stereo not given),i,i,i,i,i,i,i,i,nt,nt
Cc1ccccc1CN(C)C(=O)COC(=O)c1ccc2[nH]c(C)c(C)c2c1,nt,nt,nt,nt,i,nt,nt,nt,nt,nt
O=C(/C=C/c1cccs1)NC(=S)Nc1ccc(S(=O)(=O)Nc2ccccc2C(F)(F)F)cc1,i,i,i,i,i,i,i,i,nt,nt
O=C(N/N=C/c1cccc(Oc2ccccc2)c1)c1cccc(Br)c1,i,5.6,i,-10.8,-10.7,54.0%,i,26.5%,99.0,0.159
Cc1cccc(OCC(=O)NC(C)C(=O)N/N=C/c2c(OCc3ccccc3)ccc3ccccc23)c1 (stereo not given),i,i,i,-16,-9.4,66%,i,48%,105,i
CC1CCN(C(=S)NC(=O)c2ccc(F)cc2)CC1,nt,nt,nt,nt,i,nt,nt,nt,nt,nt
CCCCC(=O)N(c1ccc(C(=O)O)cc1)c1nc(-c2ccc(Cl)cc2)c(CC)s1,i,i,i,i,i,i,i,i,nt,nt
CCOC(=O)c1ccc(Oc2nc(SC)nc(N(C)C)n2)cc1,i,i,i,-8.8,-9.81,48.0%,i,42.5%,102.7,i
CCOC(CCn1c(SCc2ccc([N+](=O)[O-])cc2)nc2ccccc2c1=O)OCC,i,i,i,-15,i,74%,i,38%,117,i
Cc1cccc(C)c1OCC(=O)Nc1oc(-c2ccccc2)c(-c2ccccc2)c1C#N,i,i,i,-17,i,32%,i,24%,119,0.15
CCCCCCCCC(=O)NNC(=O)c1c(O)c2ccccc2n(CCC)c1=O,i,i,i,i,i,i,i,i,nt,nt
O=C1CC(N2CCC(Cc3ccccc3)CC2)C(=O)N1CCc1ccccc1 (stereo not given),i,i,i,i,i,i,i,i,nt,nt
CCCOc1ccc(C(=O)CCC(=O)OCC(=O)Nc2cccc(S(N)(=O)=O)c2)cc1,nt,nt,nt,nt,i,nt,nt,nt,nt,nt
N#CCC(=O)Nc1ccc(C(=O)OCc2ccccc2Oc2ccccc2)cc1,i,i,i,-11,-10,58%,i,25%,115,0.15
COC(=O)C1=C(C)N=C2SC(C#N)=C(N)N2C1c1ccc(OC)cc1 (stereo not given),i,i,i,-8.89,-10.5,50.5%,i,i,111.7,i
COCC(C)n1c(SCc2ccc(C(=O)OC)cc2)nc2ccccc2c1=O (stereo not given),i,i,i,-16,-12,62%,i,38%,125,0.14
O=C(c1cc(COc2ccc3ncccc3c2)on1)N1CCCC1,i,i,i,i,i,nt,nt,nt,nt,nt

# Compound activity from PubChem BioAssay.
